In ChEMBL document CHEMBL1134307, “trans-4-[4-(Methoxyphenyl)cyclohexyl]-1-arylpiperazines: a new class of potent and selective 5-HT(1A) receptor ligands as conformationally constrained analogues of 4-[3-(5-methoxy-1,2,3,4-tetrahydronaphthalen-1-yl)propyl]-1-arylpiperazines” (J Med Chem, 2001):

Legend:
D(2) dopamine receptor = D(2) dopamine receptor (Rattus norvegicus, UniProt P61169); test: Binding affinity towards dopamine receptor D2 in rat striatal membranes; type: cell membranes, Striatum, Membrane
D(2) dopamine receptor, sequence (P61169 whole entry): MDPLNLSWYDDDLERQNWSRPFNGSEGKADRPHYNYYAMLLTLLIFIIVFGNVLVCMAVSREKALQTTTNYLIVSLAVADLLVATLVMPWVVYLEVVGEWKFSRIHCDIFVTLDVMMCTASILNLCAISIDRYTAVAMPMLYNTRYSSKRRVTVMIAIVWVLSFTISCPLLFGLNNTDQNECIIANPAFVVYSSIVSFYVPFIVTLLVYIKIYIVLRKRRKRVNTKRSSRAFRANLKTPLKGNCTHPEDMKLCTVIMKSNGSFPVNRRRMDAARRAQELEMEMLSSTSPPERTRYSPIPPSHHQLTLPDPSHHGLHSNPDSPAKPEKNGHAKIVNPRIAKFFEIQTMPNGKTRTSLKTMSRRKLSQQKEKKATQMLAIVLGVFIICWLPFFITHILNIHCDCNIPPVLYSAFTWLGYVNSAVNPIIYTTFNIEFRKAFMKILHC

[1] = target: T1, Adrenergic receptor alpha-1 (Rattus norvegicus, UniProt P15823+P23944+P43140); test: Binding affinity towards alpha-1 adrenergic receptor in rat cortical membranes; type: cell membranes
T1 sequence (P15823 whole entry): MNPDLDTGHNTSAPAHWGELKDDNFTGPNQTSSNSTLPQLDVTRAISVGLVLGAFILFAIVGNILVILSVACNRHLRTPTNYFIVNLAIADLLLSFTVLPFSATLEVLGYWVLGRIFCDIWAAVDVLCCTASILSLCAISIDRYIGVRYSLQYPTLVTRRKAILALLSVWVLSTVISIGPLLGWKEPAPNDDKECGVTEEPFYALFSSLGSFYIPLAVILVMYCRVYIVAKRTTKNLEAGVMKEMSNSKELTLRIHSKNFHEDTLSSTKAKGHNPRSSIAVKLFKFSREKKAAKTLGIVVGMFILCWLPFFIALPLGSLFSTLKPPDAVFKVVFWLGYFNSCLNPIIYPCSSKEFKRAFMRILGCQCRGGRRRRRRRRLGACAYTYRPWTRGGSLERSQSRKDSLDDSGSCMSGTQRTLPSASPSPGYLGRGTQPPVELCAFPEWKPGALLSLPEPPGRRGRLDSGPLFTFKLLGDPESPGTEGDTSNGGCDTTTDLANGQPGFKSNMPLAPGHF
T1 sequence (P23944 whole entry): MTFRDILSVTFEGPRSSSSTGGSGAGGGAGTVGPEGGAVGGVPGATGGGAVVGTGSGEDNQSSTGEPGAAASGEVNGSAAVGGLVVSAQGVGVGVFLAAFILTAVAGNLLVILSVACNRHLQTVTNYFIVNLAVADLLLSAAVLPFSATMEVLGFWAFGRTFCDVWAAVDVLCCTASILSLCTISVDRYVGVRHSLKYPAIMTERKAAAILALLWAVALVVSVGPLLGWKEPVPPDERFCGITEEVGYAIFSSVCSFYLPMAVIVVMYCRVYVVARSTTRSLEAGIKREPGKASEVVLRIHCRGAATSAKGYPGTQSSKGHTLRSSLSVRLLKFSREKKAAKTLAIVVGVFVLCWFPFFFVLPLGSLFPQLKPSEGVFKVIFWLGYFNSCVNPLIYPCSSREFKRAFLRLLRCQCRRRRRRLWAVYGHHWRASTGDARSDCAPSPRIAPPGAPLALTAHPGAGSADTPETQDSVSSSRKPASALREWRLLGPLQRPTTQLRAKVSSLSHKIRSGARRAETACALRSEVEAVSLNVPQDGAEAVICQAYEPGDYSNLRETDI
T1 sequence (P43140 whole entry): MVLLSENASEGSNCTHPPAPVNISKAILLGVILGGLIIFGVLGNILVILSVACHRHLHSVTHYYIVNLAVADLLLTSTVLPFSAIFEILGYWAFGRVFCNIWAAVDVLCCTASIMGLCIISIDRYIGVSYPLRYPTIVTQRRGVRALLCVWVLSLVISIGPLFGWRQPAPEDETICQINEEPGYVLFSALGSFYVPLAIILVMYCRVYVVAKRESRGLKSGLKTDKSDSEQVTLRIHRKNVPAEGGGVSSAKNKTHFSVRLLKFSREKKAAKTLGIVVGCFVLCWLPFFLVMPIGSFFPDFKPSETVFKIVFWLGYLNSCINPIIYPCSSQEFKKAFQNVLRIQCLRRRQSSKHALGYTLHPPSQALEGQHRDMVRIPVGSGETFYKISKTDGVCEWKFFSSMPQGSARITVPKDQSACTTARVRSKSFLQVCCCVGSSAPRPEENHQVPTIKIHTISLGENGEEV

[2] = target: T2, 5-hydroxytryptamine receptor 1A (Rattus norvegicus, UniProt P19327); test: Binding was determined on 5-hydroxytryptamine 1A receptor in rat hippocampal membranes; type: cell membranes, Hippocampus
T2 sequence (P19327 whole entry): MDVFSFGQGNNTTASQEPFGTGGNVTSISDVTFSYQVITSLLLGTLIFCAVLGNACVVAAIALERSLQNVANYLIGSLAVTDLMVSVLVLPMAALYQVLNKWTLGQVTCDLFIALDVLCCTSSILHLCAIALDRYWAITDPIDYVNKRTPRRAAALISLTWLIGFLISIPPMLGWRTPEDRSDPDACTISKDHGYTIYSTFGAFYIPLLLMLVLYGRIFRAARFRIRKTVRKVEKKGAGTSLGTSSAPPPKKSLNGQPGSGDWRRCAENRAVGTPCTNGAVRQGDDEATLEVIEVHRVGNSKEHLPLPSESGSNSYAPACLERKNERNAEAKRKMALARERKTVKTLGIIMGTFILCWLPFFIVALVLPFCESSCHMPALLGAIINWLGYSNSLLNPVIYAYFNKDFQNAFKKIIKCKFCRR
Method in brief: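 Hippocampus from male Wistar Hannover rats, homogenized in 50 mM Tris pH 7.6, washed, and preincubated 10 min at 37 °C. Ki given as mean ± SEM.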

[3] = Selectivity expressed as a ratio of affinity against Alpha 1d-Adrenoceptor to that of 5-HT1A receptor
[4] = target: T3, 5-hydroxytryptamine receptor 1A (Homo sapiens) (UniProt P08908); test: Potency (pD2) for the stimulation of [35S]GTP-gamma-S, binding on 5-hydroxytryptamine 1A receptor; type: functional
T3 sequence (whole entry): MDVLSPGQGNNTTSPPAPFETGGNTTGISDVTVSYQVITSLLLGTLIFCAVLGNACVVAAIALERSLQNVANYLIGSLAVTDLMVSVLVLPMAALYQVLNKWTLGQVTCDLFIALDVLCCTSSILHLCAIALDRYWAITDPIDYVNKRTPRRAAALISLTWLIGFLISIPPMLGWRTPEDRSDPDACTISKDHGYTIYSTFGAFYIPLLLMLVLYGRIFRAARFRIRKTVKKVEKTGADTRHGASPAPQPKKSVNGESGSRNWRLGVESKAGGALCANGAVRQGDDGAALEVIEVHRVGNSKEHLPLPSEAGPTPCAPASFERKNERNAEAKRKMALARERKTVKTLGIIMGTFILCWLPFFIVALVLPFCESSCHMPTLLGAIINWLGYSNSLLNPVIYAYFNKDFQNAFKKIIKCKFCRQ
Method in brief: (§1)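 Membranes of HeLa cells expressing human 5-HT1A, in 20 mM HEPES, 3 mM MgCl2, 120 mM NaCl pH 7.4. Preincubated 20 min at 30 °C with 30 µM GDP and drug (0.1 nM–100 µM) or 5-HT as reference curve. [35S]GTPγS (200–250 pM) then added for 30 min at 30 °C. Nonspecific binding with 10 µM GTPγS. Curves fitted by ALLFIT to give Emax and pD2 (−log EC50).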

[5] = Selectivity expressed as a ratio of affinity against Alpha 1b-Adrenoceptor to that of 5-HT1A receptor
[6] = target: T4, 5-hydroxytryptamine receptor 1A (Rattus norvegicus) (UniProt P19327); test: Agonistic activity (induction of forepaw treading in rats)on postsynaptic 5-hydroxytryptamine 1A receptor while iv administration; type: functional, organism-based
T4 sequence (whole entry): T2 sequence (P19327 whole entry)
Method in brief: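 Male Sprague Dawley rats (175–200 g), iv injection; vehicle DMF 20% v/v plus Tween 80 10% v/v in water, or water for the reference agonist. Rats placed singly 10–15 min beforehand, 4–8 per dose. A blind observer scored fore-paw treading in 30 s sessions every 3 min from 3 to 15 min.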

[7] = Selectivity expressed as a ratio of affinity against Alpha 1A-Adrenoceptor to that of 5-HT1A receptor
[8] = target: T3, 5-hydroxytryptamine receptor 1A (Homo sapiens); test: Maximal stimulation was expressed as percentage of the maximal 5-HT response in the [35S]GTP-gamma-S, binding assay on 5-hydroxytryptamine 1A receptor; type: functional; method in brief: as §1

Row | Structure (SMILES) | Ki (D(2) dopamine receptor) [nM] | Ki [1] [nM] | Ki [2] [nM] | further results
1 | COc1cccc2c1CCC/C2=C\CCN1CCN(c2ccccn2)CC1 | 125 | 60 | 0.31 | 
2 | COc1cccc(C2=CCC(N3CCN(c4ccccc4OC)CC3)CC2)c1 (stereo unspecified) | 2930 | 408 | 7.1 | 
3 | COc1ccc(C2CCC(N3CCN(c4ccccn4)CC3)CC2)cc1 (trans isomer) | 792 | 847 | 0.046 | 
4 | COc1cccc(C2CCC(N3CCN(c4ccccc4)CC3)CC2)c1 (stereo in doubt; trans) | 910 | 730 | 0.026 | 
5 | COc1cccc(C2CCC(N3CCN(c4ccccn4)CC3)CC2)c1 (trans isomer) |  |  |  | Selectivity [3]: 590; pD2 [4]: 9.28; Selectivity [5]: 265; ED50 [6]: 0.721 µg/kg; Selectivity [7]: 165; Emax [8]: 95.9%
6 | COc1cccc(C2CCC(NCCOc3ccccn3)CC2)c1 (stereo in doubt) |  |  |  | Selectivity [3]: 37; pD2 [4]: 7.46; Selectivity [5]: 88; Selectivity [7]: 53; Emax [8]: 82%
7 | COc1cccc(CCCCN2CCN(c3ccccn3)CC2)c1 | 750 | 467 | 23 | 
8 | COc1ccccc1C1CCC(N2CCN(c3ccccn3)CC2)CC1 (stereo in doubt; cis) | 2120 | 712 | 480 | 
9 | COc1ccc2c(c1)CCC(CN1CCN(c3ccccn3)CC1)C2 (stereo unspecified) | > 850 | 585 | 676 | 
10 | COc1cccc(C2CCC(N3CCN(c4cccc5ccccc45)CC3)CC2)c1 (trans isomer) | 70 | 470 | 0.22 | 
11 | CCCN(CCC)C1CCc2cccc(O)c2C1 (stereo unspecified) |  |  |  | Emax [8]: 100%
12 | COc1cccc(C2CCC(N3CCN(c4cccc5ccccc45)CC3)CC2)c1 (stereo in doubt) | 1310 | 5540 | 74 | 
13 | COc1ccc2c(c1)CCC(CNCCOc1ccccn1)C2 (stereo unspecified) | > 850 | > 850 | 59 | 
14 | COc1cccc(C2=CCC(N3CCN(c4ccccn4)CC3)CC2)c1 (stereo unspecified) | 1220 | 512 | 536 | 
15 | COc1ccccc1C1CCC(N2CCN(c3ccccn3)CC2)CC1 (stereo in doubt; trans) | 243 | 303 | 0.2 | 
16 | COc1cccc(C2CCC(N3CCN(c4ccccc4)CC3)CC2)c1 (stereo in doubt; cis) | 2380 | 2250 | 183 | 
17 | COc1cccc(C2CCC(N3CCN(c4ccccn4)CC3)CC2)c1 (cis isomer) | > 850 | 783 | 815 | 
18 | COc1ccc(C2CCC(N3CCN(c4ccccn4)CC3)CC2)cc1 (stereo in doubt) | 787 | 786 | 94 | 
19 | COc1ccc2c(c1)CC(CCN1CCN(c3ccccn3)CC1)CC2 (stereo unspecified) | 1730 | 117 | 0.16 | 
20 | COc1cccc(C2=CCC(N3CCN(c4cccc5ccccc45)CC3)CC2)c1 (stereo unspecified) | 327 | 986 | 15 | 
21 | COc1cccc(C2=CCC(N3CCN(c4ccccc4)CC3)CC2)c1 (stereo unspecified) | 2190 | 5160 |  | 
22 | COc1cccc(CCCCNCCOc2ccccn2)c1 | > 850 | 733 | 39 | 
23 | COc1cccc(C2CCC(N3CCN(c4ccccc4OC)CC3)CC2)c1 (stereo in doubt; cis) | 668 | 1050 | 79.6 | 
24 | COc1cccc(C2CCC(NCCOc3ccccn3)CC2)c1 (cis isomer) | 783 |  | 373 | 
25 | COc1cccc(C2CCC(N3CCN(c4ccccc4OC)CC3)CC2)c1 (stereo in doubt; trans) |  |  |  | Selectivity [3]: 21; pD2 [4]: 9.91; Selectivity [5]: 206; Selectivity [7]: 24; Emax [8]: 26.5%
26 | COc1cccc2c1CCC/C2=C\CCNCCOc1ccccn1 | > 850 | > 850 | 0.71 | 
